Key:
[1] = Drug level in monkey liver microsomes treated with 5-(8-Fluoro-3-(1-(3-methoxyquinolin-6-yl)ethyl)[1,2,4]-triazolo[4,3-a]pyridin-6-yl)-3-methylisoxazole assessed as compound formation in presence of NADPH by LC-MS/MS method; type: ADME, Macaca mulatta; conditions: rhesus monkey
Procedure, shortened: (§1)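 Compound incubated with NADPH in mouse, rat, dog, monkey or human liver microsomes. Metabolites were identified by accurate mass spectrometry and MS/MS, and selected ion chromatograms were used to build metabolite profiles.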

Liver microsome = assay: Drug level in human liver microsomes treated with 5-(8-Fluoro-3-(1-(3-methoxyquinolin-6-yl)ethyl)[1,2,4]-triazolo[4,3-a]pyridin-6-yl)-3-methylisoxazole assessed as compound formation in presence of NADPH by LC-MS/MS method; type: ADME; procedure, shortened: as §1

- Drug metabolism [1]: metabolite_detected
- Drug metabolism (Liver microsome): metabolite_detected
Compound: COc1cnc2ccc([C@H](CO)c3nnc4c(F)cc(-c5cc(C)no5)cn34)cc2c1
